High-throughput results deposited in PubChem by The Scripps Research Institute Molecular Screening Center.
Rows were chosen to be rich in hits. Some 4.7% of all compounds tested hit in one or more screens of this group.
HTR2A ag = mouse Htr2a agonists via beta-arrestin recruitment, primary screen, cell-based, luminescence; 5-hydroxytryptamine receptor 2A (Mus musculus), P35363; CHO-K1 mHTR2A beta-arrestin complementation; percent of 30 µM serotonin response; activation, % at 7.6 µM; 360,000 compounds, 0.66% hits;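 active means activation above a run cutoff, the mean activation of all tested compounds plus 3 SD, cut at about 14% in these data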
Target sequence (P35363 whole entry, looked up): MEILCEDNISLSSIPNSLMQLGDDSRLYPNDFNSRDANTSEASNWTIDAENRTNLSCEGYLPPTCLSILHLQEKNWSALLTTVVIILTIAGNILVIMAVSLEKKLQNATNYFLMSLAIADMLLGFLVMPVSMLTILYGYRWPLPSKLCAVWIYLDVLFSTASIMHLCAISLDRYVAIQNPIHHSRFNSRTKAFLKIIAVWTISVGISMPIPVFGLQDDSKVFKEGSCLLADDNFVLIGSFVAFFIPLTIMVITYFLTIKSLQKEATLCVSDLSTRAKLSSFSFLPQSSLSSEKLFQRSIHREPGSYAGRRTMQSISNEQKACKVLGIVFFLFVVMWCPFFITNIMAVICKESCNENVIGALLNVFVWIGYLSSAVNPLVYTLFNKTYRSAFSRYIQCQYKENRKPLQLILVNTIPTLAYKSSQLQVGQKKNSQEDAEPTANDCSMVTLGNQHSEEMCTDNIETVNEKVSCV
AHR act = AHR activators, primary screen, cell-based, luminescence, luciferase reporter, human | Aryl hydrocarbon receptor (Homo sapiens), P35869 | AHR-responsive luciferase reporter cells | activation, % at 5 µM | 320,000 compounds, 2.5% hits; in the data active means activation above about 47%
MC4R antag cAMP = MC4R antagonists of cAMP signaling, primary screen, cell-based, TR-FRET, antagonist arm of biased-ligand search; inhibition, % at 6.5 µM; Melanocortin receptor 4 (Homo sapiens), P32245; MC4R-expressing cells, MTII-stimulated cAMP, LANCE TR-FRET; AID 540295, 2011; 360,000 compounds, 0.48% hits;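 active means inhibition above its plate's cutoff, the mean of tested wells on that plate plus 3 SD, cut at about 29% in these data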
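System: U2OS-MC4R stable cell line; Technique: Eu-cAMP/anti-cAMP TR-FRET, emission 671 nm; Repeats: single well per compound; Also added: Melanotan II; Dosing: one concentration, 6.5 µM nominal; Schedule: 30-min compound, 1-h challenge, 1-h detection, room temperature.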
FXN GAA850 act = FXN promoter activators, primary screen, cell-based, luciferase luminescence, HEK293 lucGAA850 | HEK293 lucGAA850 FXN promoter luciferase reporter, 24 h; percent of 10 µM SAHA response | activation, % at 6 µM | 360,000 compounds, 0.56% hits;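 active means activation above the average of all compounds screened plus 3 SD, cutoff fixed separately per campaign, cut at about 7.5% in these data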
MC4R barr agon = MC4R agonists recruiting beta-arrestin, primary screen, cell-based, luminescence, agonist arm of biased-ligand search. Melanocortin receptor 4 (Homo sapiens), P32245. U2OS MC4R beta-arrestin complementation; percent of melanotan II response, DMSO zero. activation, % at 8.9 µM. 360,000 compounds, 0.98% hits;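 active means activation above a per-plate cutoff, the mean activation of sample wells on that plate plus 3 SD, cut at about 8% in these data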
MC4R barr ag = MC4R beta-arrestin agonists, retest, confirmation, cell-based, luminescence, U2OS; activation, % at 8.9 µM; shares compounds with MC4R barr agon; 2,400 compounds, 31% hits; U2OS MC4R beta-arrestin recruitment; scaled DMSO 0%, Melanotan II 100%;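 active means mean activation across replicates above the hit cutoff set in the earlier primary screen, cut at about 8% in these data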
MOR-DOR barr ag = agonists of MOR-DOR heterodimerization, counter-screen for MC4R biased agonist project, cell-based, luminescence. shares compounds with MC4R barr agon. 2,400 compounds, 5.8% hits. U2OS PathHunter beta-arrestin, beta-gal luminescence; percent of deltorphin B response, DMSO zero. activation, % at 9.2 µM;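 active means mean activation across replicates exceeds the hit threshold derived in the earlier primary screen, cut at about 18% in these data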
Numbers stand for hits.

`S=c1[nH]nc(C2CC2c2ccc(Cl)cc2)n1-c1ccc(Cl)cc1` (centres undefined) gave HTR2A ag inactive, AHR act inactive, MC4R antag cAMP inactive, FXN GAA850 act inactive, MC4R barr agon 11, MC4R barr ag inactive and MOR-DOR barr ag inactive.
Screening CCN1CCN(Cc2ccc(NC(=O)c3cc(NC(=O)C(=O)c4c[nH]c5ccccc45)cc(OC)c3)cc2C(F)(F)F)CC1 returned HTR2A ag inactive, AHR act inactive, MC4R antag cAMP inactive, FXN GAA850 act inactive, MC4R barr agon 23.7, MC4R barr ag 22.1 and MOR-DOR barr ag inactive.
`O=C(COc1cccc2cccnc12)NNC(=S)Nc1ccccc1` gave AHR act inactive.
CC(=O)c1cccc(NC(=O)c2ccccc2OCc2ccc(F)cc2)c1 was read as HTR2A ag inactive, AHR act inactive, MC4R antag cAMP inactive, FXN GAA850 act inactive, MC4R barr agon 14, MC4R barr ag inactive and MOR-DOR barr ag inactive.
Screening Cc1ccc(-c2nn(CC(=O)NCc3cc(-c4nn(C)c(=O)c5ccccc45)ccc3C)c(=O)c3ccccc23)cc1 returned HTR2A ag inactive, AHR act inactive, MC4R antag cAMP inactive, FXN GAA850 act inactive, MC4R barr agon 16, MC4R barr ag 25 and MOR-DOR barr ag inactive.
COc1ccc(COC(=O)C2=C(C)NC(=O)NC2c2ccc(O)c(OC)c2)cc1 (centres undefined) was read as HTR2A ag inactive, AHR act inactive, MC4R antag cAMP inactive, FXN GAA850 act inactive and MC4R barr agon inactive.
For CC(=O)Nc1nc(C)c(-c2csc(Nc3cccc([N+](=O)[O-])c3)n2)s1 the results were HTR2A ag inactive, AHR act inactive, MC4R antag cAMP inactive, FXN GAA850 act inactive and MC4R barr agon inactive.
`CC(NC(=O)c1ccc(OC2CCN(C(=O)c3cccnc3)CC2)cc1)C1CC1` (centres undefined) gave HTR2A ag inactive, AHR act inactive, MC4R antag cAMP inactive, FXN GAA850 act inactive and MC4R barr agon inactive.
For CCOC(=O)C1=NOC2(C1)C(=O)Nc1ccc(OC)cc12 (centres undefined) the results were HTR2A ag inactive.
Cc1cc(NC(=O)CC(C)(C)C)nc2c1c(=O)oc1ccccc12 was read as HTR2A ag inactive, AHR act inactive, MC4R antag cAMP inactive, FXN GAA850 act inactive and MC4R barr agon inactive.
O=C(Nc1nnc([C@@H]2C[C@H](O)[C@@H](CO)O2)s1)c1cccc(C(F)(F)F)c1 was read as HTR2A ag inactive, MC4R antag cAMP inactive, FXN GAA850 act inactive and MC4R barr agon inactive.
COc1ccc(NC(=O)CN2c3cccc4cccc(c34)S2(=O)=O)cc1OC was read as HTR2A ag inactive, MC4R antag cAMP inactive, FXN GAA850 act inactive and MC4R barr agon inactive.
`CCOc1ccc(CNC(=O)CCc2cn(Cc3ccccc3)c3ccccc23)cc1` gave HTR2A ag inactive, AHR act inactive, MC4R antag cAMP inactive, FXN GAA850 act inactive, MC4R barr agon 13.2, MC4R barr ag 10.0 and MOR-DOR barr ag inactive.
Screening O=C1[C@H]2[C@H](C=CC[C@H]2C(=O)N2CCN(c3ccccc3)CC2)CCN1Cc1ccc(Cl)c(Cl)c1 returned HTR2A ag inactive, AHR act inactive, MC4R antag cAMP inactive, FXN GAA850 act inactive, MC4R barr agon 69, MC4R barr ag 15 and MOR-DOR barr ag inactive.
For COc1ccc(-c2cc(-c3ccccc3)nc(Cl)n2)cc1OC the results were HTR2A ag inactive, AHR act inactive, MC4R antag cAMP inactive, FXN GAA850 act inactive, MC4R barr agon 13, MC4R barr ag inactive and MOR-DOR barr ag inactive.
